In ChEMBL document CHEMBL4364265, “Oridonin derivatives as potential anticancer drug candidates triggering apoptosis through mitochondrial pathway in the liver cancer cells” (Eur J Med Chem, 2019):

Legend:
[1] = tested on: HepG2; assay: Induction of apoptosis in human HepG2 cells assessed as necrotic cells at 1 uM incubated for 24 hrs by annexin V staining based cell counting method (reference value: 3.40%); format: functional
[2] = tested on: HepG2; assay: Induction of apoptosis in human HepG2 cells assessed as late apoptotic cells at 1 uM incubated for 24 hrs by annexin V staining based cell counting method (reference value: 5.65%); format: functional
[3] = tested on: HepG2; assay: Induction of cell cycle arrest in human HepG2 cells assessed as accumulation at S phase at 1 uM incubated for 24 hrs by PI staining based flow cytometric analysis (reference value: 35.46%); format: functional
[4] = tested on: RPMI-8226; assay: Antiproliferative activity against human RPMI8226 cells incubated for 72 hrs by CCK8 cells; format: functional, cell-based; settings: RPMI-8226, 72 h
In short: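 CCK-8 proliferation assay. 10,000 cells per well were preincubated 24 h at 37 °C with 5% CO2, then given compound dissolved in DMSO and incubated 72 h. CCK-8 was added for 4 h and absorbance read at 450 nm. IC50 was taken from dose-response curves as mean ± SEM of at least three independent experiments, with paclitaxel as positive control. HepG2 and L-O2 were grown in DMEM/10% FBS; A549 and RPMI-8226 in RPMI 1640/10% FBS.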

[5] = Half life in human plasma measured for 5 to 120 mins by LC-MS/MS analysis; format: ADME, cell-free
In short: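 Compound at an initial 5000 ng/mL was incubated in human plasma at 37 °C. 100 µL aliquots were taken at 0–120 min and extracted with methanol plus tyrosine internal standard, then centrifuged and filtered. Extracts were analysed by LC-MS/MS on a triple-quadrupole instrument with ESI.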

[6] = tested on: HepG2; assay: Induction of apoptosis in human HepG2 cells assessed as upregulation of Bax protein expression level incubated for 24 hrs by Western blot analysis; format: functional, cell-based
In short: (§1)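 Cells were treated 24 h in DMEM with 0, 0.25, 0.5, 1.0 or 1.25 µM compound. Adherent and floating cells were lysed in RIPA on ice and protein measured by BCA. Equal protein was run on 7.5–12.5% SDS-PAGE and transferred to PVDF. Membranes were blocked in 5% milk/PBST, incubated with primary antibody overnight at 4 °C, and detected by ECL.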

[7] = tested on: PLC-PRF-5; assay: Induction of apoptosis in human PLC/PRF/5 cells assessed as late apoptotic cells at 0.5 uM incubated for 24 hrs by annexin V staining based cell counting method (reference value: 4.81%); format: functional
[8] = tested on: PLC-PRF-5; assay: Induction of apoptosis in human PLC/PRF/5 cells assessed as live cells at 0.5 uM incubated for 24 hrs by annexin V staining based cell counting method (reference value: 88.95%); format: functional
[9] = tested on: HepG2; assay: Induction of apoptosis in human HepG2 cells assessed as late apoptotic cells at 0.25 uM incubated for 24 hrs by annexin V staining based cell counting method (reference value: 5.65%); format: functional
[10] = tested on: PLC-PRF-5; assay: Antitumour activity against human PLC/PRF/5 cells xenografted in nude mouse assessed as reduction in tumour weight at 10 mg/kg, iv administrated once every 3 days for 4 weeks relative to control; format: functional; set-up: scale not given: the % may be the effect or the level left
In short: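 PLC/PRF/5 xenograft. 2 × 10^7 cells in 0.2 mL saline were injected s.c. into the right forelimb of nude mice. At about 120 mm3, mice were randomized into 3 groups of 6 and dosed i.v. at 10 mg/kg once every three days for 4 weeks. Vehicle was 10% N-methylpyrrolidone/12% Tween-80/78% saline. Volume (a×b²/2) and body weight were recorded daily, and tumors were excised and weighed at the end.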

[11] = tested on: PLC-PRF-5; assay: Induction of mitochondrial membrane potential loss in human PLC/PRF/5 cell incubated for 24 hrs by JC1 staining based fluorescence microscopic method; format: functional
In short: (§2)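 Cells seeded in 12-well plates, cultured 12 h, treated 24 h (0, 0.25, 0.5, 1 µM). After a PBS wash, stained with JC-1 in medium for 20 min at 37 °C and washed three times. Red aggregate and green monomer fluorescence were imaged by fluorescence microscopy; the red/green ratio was taken; three independent experiments.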

[12] = tested on: PLC-PRF-5; assay: Induction of cell cycle arrest in human PLC/PRF/5 cells assessed as accumulation at G2 phase at 0.25 uM incubated for 24 hrs by PI staining based flow cytometric analysis (reference value: 18.05%); format: functional
[13] = tested on: HepG2; assay: Induction of apoptosis in human HepG2 cells assessed as down regulation of Bcl2 protein expression level incubated for 24 hrs by Western blot analysis; format: functional, cell-based; in short: as §1
[14] = tested on: HepG2; assay: Induction of apoptosis in human HepG2 cells assessed as early apoptotic cells at 0.25 uM incubated for 24 hrs by annexin V staining based cell counting method (reference value: 3.60%); format: functional
[15] = tested on: PLC-PRF-5; assay: Inhibition of colony formation in human PLC/PRF/5 cells at 0.5 uM incubated for 10 days by crystal violet staining based microscopic method relative to control; format: functional; settings: PLC-PRF-5, 240 h
In short: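 Five hundred cells plated per 30 mm dish and left 12 h. Medium with compound was added (0, 0.1, 0.5, 1 µM) or DMSO as negative control, and cells grew 10 days. Colonies were fixed in methanol 15 min, stained with 0.1% crystal violet 15 min, photographed and counted. Colony size was checked by microscope. Relative colony number is mean ± SD of ≥3 independent experiments.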

[16] = tested on: PLC-PRF-5; assay: Induction of apoptosis in human PLC/PRF/5 cells assessed as live cells at 0.25 uM incubated for 24 hrs by annexin V staining based cell counting method (reference value: 88.95%); format: functional
[17] = tested on: HepG2; assay: Induction of cell cycle arrest in human HepG2 cells assessed as accumulation at S phase at 0.25 uM incubated for 24 hrs by PI staining based flow cytometric analysis (reference value: 35.46%); format: functional
[18] = tested on: HepG2; assay: Induction of cell cycle arrest in human HepG2 cells assessed as accumulation at S phase at 0.5 uM incubated for 24 hrs by PI staining based flow cytometric analysis (reference value: 35.46%); format: functional
[19] = tested on: PLC-PRF-5; assay: Antiproliferative activity against human PLC/PRF/5 cells incubated for 72 hrs by CCK8 cells; format: functional, cell-based; settings: PLC-PRF-5, 72 h
[20] = Toxicity in nude mouse xenografted with human PLC/PRF/5 cells assessed as change in body weight at 10 mg/kg, iv administrated once every 3 days for 4 weeks; format: organism-based; settings: in vivo
In short: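 Nude mice were inoculated subcutaneously in the right forelimb with 2 × 10⁷ PLC/PRF/5 cells in 0.2 mL saline. At about 120 mm³, mice were randomized into 3 groups of 6. Dosing was i.v. once every three days for 4 weeks, with vehicle 10% N-methylpyrrolidone/12% Tween-80/78% saline. Body weight was recorded daily.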

[21] = tested on: HepG2; assay: Induction of cell cycle arrest in human HepG2 cells assessed as accumulation at G2 phase at 0.25 uM incubated for 24 hrs by PI staining based flow cytometric analysis (reference value: 25.55%); format: functional
[22] = tested on: HepG2; assay: Induction of mitochondrial membrane potential loss in human HepG2 cell incubated for 24 hrs by JC1 staining based fluorescence microscopic method; format: functional; in short: as §2
[23] = tested on: HepG2; assay: Induction of cell cycle arrest in human HepG2 cells assessed as accumulation at G1 phase at 1 uM incubated for 24 hrs by PI staining based flow cytometric analysis (reference value: 37.06%); format: functional

**Q.** With C=C1C(=O)[C@]23[C@H](OC(=O)/C=C/c4ccc(OC)cc4)[C@H]1CC[C@H]2[C@@]12CO[C@]3(O)[C@@H](O)[C@@H]1C(C)(C)CC[C@@H]2O as the molecule, how does the Activity [1] read?
**A.** 4.1%

**Q.** What about the Activity [2] of the same molecule?
**A.** 20.7%

**Q.** And the Activity [3]?
**A.** 30.88%

**Q.** What about the IC50 [4] of the same molecule?
**A.** 8.56 µM

**Q.** And the half-life [5]?
**A.** 2 h

**Q.** And the Activity [6]?
**A.** Dose-dependent effect

**Q.** And the Activity [7]?
**A.** 18.84%

**Q.** What about the Activity [8] of the same molecule?
**A.** 64.3%

**Q.** And the Activity [9]?
**A.** 5.7%

**Q.** What about the Activity [10] of the same molecule?
**A.** 38.1%

**Q.** And the Activity [11]?
**A.** Dose-dependent effect

**Q.** What about the Activity [12] of the same molecule?
**A.** 12.59%

**Q.** What about the Activity [13] of the same molecule?
**A.** Dose-dependent effect

**Q.** What about the Activity [14] of the same molecule?
**A.** 5.3%

**Q.** And the inhibition at 0.5 µM [15]?
**A.** 100%

**Q.** And the Activity [16]?
**A.** 80.53%

**Q.** What about the Activity [17] of the same molecule?
**A.** 33.94%

**Q.** What about the Activity [18] of the same molecule?
**A.** 34.53%

**Q.** And the IC50 [19]?
**A.** 0.78 µM

**Q.** What about the Activity [20] of the same molecule?
**A.** Non-Toxic

**Q.** And the Activity [21]?
**A.** 24.78%

**Q.** What about the Activity [22] of the same molecule?
**A.** Dose-dependent effect

**Q.** And the Activity [23]?
**A.** 42.33%
